Like-named read-outs stand apart in the source and are kept apart here.
Tests used:
[1] = cited from earlier work
[2] = Brain and plasma pharmacokinetics after ip administration of 5 mg/kg; format: in vivo; settings: mice, after ip injection of 5 mg/kg of 4
Outline: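 Mice received the test compound at 5 mg/kg ip. Brain and plasma levels were followed over time to give elimination rates from each compartment. In a repeat-dose arm, tissues were sampled 4 h after a single 5 mg/kg ip dose or 4 h after the second of two doses given 4 h apart. Brain-to-plasma concentration ratios were calculated for each regimen.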

acetylated α-tubulin = test: Acetylated α-tubulin in brain homogenates after repeated dosing; format: in vivo; settings: normal mice, 1 day after two 5 mg/kg doses (ip)
[3] = format: in vivo; settings: plasma concentration after ip versus oral administration
[4] = stated as known for 1 and related congeners, no reference given; cited from earlier work

distribution of metabolites in brain and plasma samples [2]	Structure (SMILES)	brain penetration [1]	differential between brain and plasma half-life [1]	further results
–	C/C(=C\c1csc(C)n1)[C@@H]1C[C@@H]2O[C@]2(C)CCC[C@H](C)[C@H](O)[C@@H](C)C(=O)C(C)(C)[C@@H](O)CC(=O)O1 [epothilone B]	brain penetrant	large differential	–
–	C/C1=C/C[C@@H](/C(C)=C/c2csc(C)n2)OC(=O)C[C@H](O)C(C)(C)C(=O)[C@H](C)[C@@H](O)[C@@H](C)CCC1 [epothilone D]	brain penetrant	large differential	–
detected predominantly in plasma	C[C@H](Nc1c(-c2c(F)cc(O)cc2F)c(Cl)nc2ncnn12)C(F)(F)F [compound 6]	–	–	–
–	C[C@H](Nc1c(-c2c(F)cc(OCCCO)cc2F)c(Cl)nc2ncnn12)C(F)(F)F [compound 4, (S)-3-(4-(5-Chloro-7-((1,1,1-trifluoropropan-2-yl)amino)-[1,2,4]triazolo[1,5-a]pyrimidin-6-yl)-3,5-difluorophenoxy)-propan-1-ol]	–	–	acetylated α-tubulin (marker of stable MTs) in brain homogenates (acetylated α-tubulin): significant elevation; oral bioavailability [3]: orally bioavailable
detected predominantly in plasma	C[C@H](Nc1c(-c2c(F)cc(OCCC(=O)O)cc2F)c(Cl)nc2ncnn12)C(F)(F)F [compound 5]	–	–	–
–	CNCCCOc1cc(F)c(-c2c(Cl)nc3ncnn3c2N[C@@H](C)C(F)(F)F)c(F)c1 [compound 1, cevipabulin]	–	–	oral bioavailability [4]: orally bioavailable

From PMC4569539 (Bioorganic & medicinal chemistry letters, 2015)
